Legend:
MDA-MB-231 [1] = experiment: Cell cycle arrest in human MDA-MB-231 cells assessed as accumulation at G1 phase at o.74 uM after 24 hrs using propidium iodide staining by flow cytometry; type: functional
MDA-MB-231 [2] = experiment: Cell cycle arrest in human MDA-MB-231 cells assessed as accumulation at S phase at o.74 uM after 24 hrs using propidium iodide staining by flow cytometry; type: functional
MDA-MB-231 [3] = experiment: Cell cycle arrest in human MDA-MB-231 cells assessed as accumulation at G2 phase at o.74 uM after 24 hrs using propidium iodide staining by flow cytometry; type: functional
MCF7 [4] = experiment: Cytotoxicity against human MCF7 cells after 72 hrs by MTT assay; type: functional, cell-based; conditions: mcf7; read-out: IC50
Procedure, shortened: (§1)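 Seeded at 5000–10000 cells/well, incubated at 37 °C in CO2 with compounds at a range of concentrations, controls included, in triplicate wells. After 72 h, MTT solution (5 mg/mL) added; absorbance read at 540 nm. % cytotoxicity = 100 × [1 − (X/R1)] versus control absorbance; IC50 by nonlinear regression. Values are means of at least two independent experiments, three determinations each.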

SW-620 = experiment: Cytotoxicity against human SW620 cells after 72 hrs by MTT assay; type: functional, cell-based; conditions: sw-620; read-out: IC50; procedure, shortened: as §1
DU-145 = experiment: Cytotoxicity against human DU145 cells after 72 hrs by MTT assay; type: functional, cell-based; conditions: du-145; read-out: IC50; procedure, shortened: as §1
KB = experiment: Cytotoxicity against human KB cells after 72 hrs by MTT assay; type: functional, cell-based; conditions: kb; procedure, shortened: as §1
PA-1 = experiment: Cytotoxicity against human PA1 cells after 72 hrs by MTT assay; type: functional, cell-based; conditions: pa-1; read-out: IC50; procedure, shortened: as §1
K562 = experiment: Cytotoxicity against human K562 cells after 72 hrs by MTT assay; type: functional, cell-based; conditions: Homo sapiens, K562, 72 h; read-out: IC50; procedure, shortened: as §1
MIA PaCa-2 = experiment: Cytotoxicity against human MIAPaCa2 cells after 72 hrs by MTT assay; type: functional, cell-based; conditions: mia paca-2; read-out: IC50; procedure, shortened: as §1
A549 = experiment: Cytotoxicity against human […] cells after 72 hrs by MTT assay; type: functional, cell-based; conditions: a549; read-out: IC50; procedure, shortened: as §1
[5] = Cytotoxicity against mouse NIH/3T3 cells after 72 hrs by MTT assay; type: cell-based, NIH3T3; conditions: nih3t3; read-out: IC50; procedure, shortened: as §1
MCF7 [6] = experiment: Cell cycle arrest in human MCF7 cells assessed as accumulation at G1 phase at 0.5 uM after 24 hrs using propidium iodide staining by flow cytometry; type: functional
MCF7 [7] = experiment: Cell cycle arrest in human MCF7 cells assessed as accumulation at S phase at 0.5 uM after 24 hrs using propidium iodide staining by flow cytometry; type: functional
MCF7 [8] = experiment: Cell cycle arrest in human MCF7 cells assessed as accumulation at G2 phase at 0.5 uM after 24 hrs using propidium iodide staining by flow cytometry; type: functional
MCF7 [9] = experiment: Cell cycle arrest in human MCF7 cells assessed as accumulation at G1 phase at o.74 uM after 24 hrs using propidium iodide staining by flow cytometry; type: functional
MCF7 [10] = experiment: Cell cycle arrest in human MCF7 cells assessed as accumulation at S phase at o.74 uM after 24 hrs using propidium iodide staining by flow cytometry; type: functional
MCF7 [11] = experiment: Cell cycle arrest in human MCF7 cells assessed as accumulation at G2 phase at o.74 uM after 24 hrs using propidium iodide staining by flow cytometry; type: functional
MDA-MB-231 [12] = experiment: Cell cycle arrest in human MDA-MB-231 cells assessed as accumulation at G1 phase at 0.5 uM after 24 hrs using propidium iodide staining by flow cytometry; type: functional
MDA-MB-231 [13] = experiment: Cell cycle arrest in human MDA-MB-231 cells assessed as accumulation at S phase at 0.5 uM after 24 hrs using propidium iodide staining by flow cytometry; type: functional
MDA-MB-231 [14] = experiment: Cell cycle arrest in human MDA-MB-231 cells assessed as accumulation at G2 phase at 0.5 uM after 24 hrs using propidium iodide staining by flow cytometry; type: functional

Work on `COC(=O)[C@@H]1Cc2c([nH]c3ccccc23)[C@@H](c2ccc(OC)cc2)N1c1nc(N2CCN(C)CC2)nc(N2CCN(C)CC2)n1` yielded an Activity (MDA-MB-231 [1]) of 65.11%, an Activity (MDA-MB-231 [2]) of 21.91% and an Activity (MDA-MB-231 [3]) of 12.98%. For the same compound, the IC50 (MCF7 [4]) was 740 nM, the IC50 (SW-620) was 1350 nM and the IC50 (DU-145) was 6750 nM. For the same compound, the IC50 (KB) was 8060 nM, the IC50 (PA-1) was 1820 nM and the IC50 (K562) was 4600 nM. For the same compound, the IC50 (MIA PaCa-2) was 2300 nM, the IC50 (A549) was 2100 nM and the IC50 [5] was 1960 nM. The Activity (MCF7 [6]) was 64.4%, the Activity (MCF7 [7]) was 35.5% and the Activity (MCF7 [8]) was 0.09%. The Activity (MCF7 [9]) was 76.68%, the Activity (MCF7 [10]) was 0.12% and the Activity (MCF7 [11]) was 23.2%. For the same compound, the Activity (MDA-MB-231 [12]) was 64.63%, the Activity (MDA-MB-231 [13]) was 22.74% and the Activity (MDA-MB-231 [14]) was 12.63%.
